Screening results from PubChem BioAssay.
HIV Env fusion: blocks HIV Env-driven cell-cell fusion; HeLa-JRFL Env/CEM21 cell fusion, luciferase; inhibition, % at 12.3 µM; actives 1.1% (n = 360,000); AID 651610;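 active = mean replicate inhibition score of at least 50 and every replicate individually at or above 50; inconclusive = only one of the two criteria met; inactive = mean below 50 and not all replicates reaching 50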;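 note: 0% = plate neutral controls and 100% = maraviroc near 300 nM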
F508del corr: correctors of CFTR F508del function in bronchial epithelial cells; CFBE cells, YFP halide quenching; stimulated with forskolin plus potentiator P3; % fluorescence drop versus neutral controls; activity (quench increase), % at 7.58 µM; actives 0.36% (n = 350,000);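 active = mean added fluorescence quench of at least 8% versus neutral control, with both replicates also reaching 8%; inconclusive = only one of the mean or replicate conditions met; inactive = mean below 8% and not both replicates reaching 8%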;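 note: cells transiently co-express mutant CFTR-F508del with the halide-sensitive YFP; corrector assay measuring rescue of mutant channel to the surface after 24 h compound exposure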
FGF22 binding: shifts melting point of recombinant human FGF22; Q9HCT0; recombinant FGF22 thermal shift, SYPRO orange fluorescence; percent of sucrose octasulfate shift, DMSO zero; activity (Tm shift, normalised), % at 9.99 µM; actives 1.5% (n = 340,000);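 active = mean Tm shift, scaled 0 neutral to 100 positive control, at about 1.3% or above, every replicate too, limit read from the data; inconclusive = no clear call, values can overlap the other calls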
E-selectin induc: induces E-selectin expression in human endothelial cells | P16581 | HUVEC E-selectin immunofluorescence imaging; normalized: neutral wells 0, TNF-alpha wells 100 | activation, % at 7.58 µM | actives 0.37% (n = 260,000) | AID 686992;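 active = mean E-selectin-positive cell signal at least 10% of the positive control, reached in at least 60% of replicates, without over 20% cell loss; inconclusive = no rule given, readout overlaps actives, possibly toxicity-flagged; inactive = the rest, including those meeting only one limit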
Target sequence (P16581 whole entry, looked up): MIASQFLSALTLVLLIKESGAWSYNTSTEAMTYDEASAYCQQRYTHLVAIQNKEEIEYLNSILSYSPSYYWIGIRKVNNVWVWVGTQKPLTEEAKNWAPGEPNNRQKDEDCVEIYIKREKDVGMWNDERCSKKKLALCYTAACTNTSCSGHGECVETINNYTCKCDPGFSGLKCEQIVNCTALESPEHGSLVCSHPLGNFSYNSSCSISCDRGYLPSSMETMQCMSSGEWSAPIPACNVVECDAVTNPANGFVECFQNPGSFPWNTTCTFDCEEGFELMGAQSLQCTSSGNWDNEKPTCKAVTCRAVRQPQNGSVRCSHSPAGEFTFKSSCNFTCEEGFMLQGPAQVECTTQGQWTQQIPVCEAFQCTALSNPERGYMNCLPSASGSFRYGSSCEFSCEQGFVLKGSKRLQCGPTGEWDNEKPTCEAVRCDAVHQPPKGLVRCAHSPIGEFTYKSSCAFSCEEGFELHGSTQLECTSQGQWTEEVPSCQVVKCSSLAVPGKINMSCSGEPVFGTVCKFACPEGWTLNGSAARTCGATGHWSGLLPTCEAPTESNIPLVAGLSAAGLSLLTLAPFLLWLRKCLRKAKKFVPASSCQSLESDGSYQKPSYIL
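material = human umbilical vein endothelial cells (HUVEC), E-selectin induction | quantity = 3,000 cells/well | medium = EGM-2 growth medium on 0.1% gelatin-coated wells | technique = immunofluorescence imaging | read-out basis = % PE-positive cells | control set = TNF-alpha positive control, DMSO neutral control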
S100A4 MyoIIA: inhibitors of human S100A4 binding to myosin IIA peptide; S100A4/TAMRA-MyoIIA peptide fluorescence polarization; inhibition, % at 10.7 µM; actives 0.14% (n = 360,000);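 active = mean inhibition of at least 70% across replicates, with every replicate also reaching that level; inconclusive = mean inhibition reaches 70% but some replicates fall short; inactive = mean inhibition below 70%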
Target sequence (P26447 whole entry, looked up): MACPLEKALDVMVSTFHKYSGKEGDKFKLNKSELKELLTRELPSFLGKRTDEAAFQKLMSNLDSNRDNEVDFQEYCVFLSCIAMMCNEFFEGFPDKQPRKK
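Test system: S100A4 monomer protein; Medium: HEPES pH 7.2 with CaCl2, KCl, NaCl, DTT, Triton; Probe or stimulus: TAMRA-labelled myosin IIA heavy-chain peptide probe, 5 nM; Doses: one dose per compound; Times: polarization read 5 min after assay mix addition, stable 5–60 min; Benchmarks: neutral control DMSO, positive control TFP.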
The depositor's hits bear a star; [ ] = another dose, or the depositor's remark. In the library only some 2.7% were active in any assay of this set; here they are far more common.

Results for COc1ccc(NC(=O)c2ccc(NC(=O)CN3CCN(c4ccccc4OC)CC3)cc2)cc1 ?
HIV Env fusion: 30; F508del corr: 0; FGF22 binding: 43*; E-selectin induc: 0; S100A4 MyoIIA: 2

Results for O=C(C[C@@H]1C[C@H]2c3cc(NC(=O)Cc4ccncc4)ccc3O[C@H]2[C@@H](CO)O1)NCc1ccccn1 ?
HIV Env fusion: -21[16.7 µM]; F508del corr: -2; FGF22 binding: 0; E-selectin induc: 0; S100A4 MyoIIA: 2

How did CCOC(=O)CSc1nc2ccccc2c(=O)n1CC(C)C do in these assays?
HIV Env fusion: 5; FGF22 binding: 43*; S100A4 MyoIIA: -3

How did C/C=C/c1cnc2c(c1)C(=O)N([C@H](C)CO)C[C@H](C)[C@H](CN(C)C(=O)C1CCCCC1)O2 do in these assays?
HIV Env fusion: -12[16.7 µM]; F508del corr: 0; FGF22 binding: 0; E-selectin induc: 1; S100A4 MyoIIA: 2

Results for C(=C\c1ccccc1)/CN1CCN(c2ncnc3c2oc2ccccc23)CC1 ?
HIV Env fusion: 78*

How did COc1cc(/C=C(\C#N)C(=O)N2CCOCC2)ccc1OCc1ccccc1 do in these assays?
HIV Env fusion: -2; F508del corr: 0; FGF22 binding: 0; E-selectin induc: -1; S100A4 MyoIIA: 4

What do the screens show for `O=C(Nc1ccc(F)cc1F)c1cc2nc3c(c(C(F)(F)F)n2n1)CCCC3`?
HIV Env fusion: -74

What do the screens show for `CCNC(=O)C[C@H]1CC[C@H]2[C@@H](COc3ccc(NC(=O)Nc4ccccc4OC)cc3C(=O)N2C)O1`?
HIV Env fusion: -3[16.7 µM]; F508del corr: 1; FGF22 binding: 0; E-selectin induc: 0; S100A4 MyoIIA: 7

What do the screens show for `O=[N+]([O-])c1ccc(C(O)CNC(=S)Nc2ccccc2)cc1` (configuration not stated)?
HIV Env fusion: 12; F508del corr: 2; FGF22 binding: 1; S100A4 MyoIIA: -1

How did Cc1ccccc1S(=O)(=O)NCC[C@@H]1CC[C@@H](NS(=O)(=O)c2ccccc2C)[C@H](CO)O1 do in these assays?
HIV Env fusion: -17[16.7 µM]; F508del corr: 1; FGF22 binding: 0; E-selectin induc: 13; S100A4 MyoIIA: 32

What do the screens show for `O=C(CN1CCN(c2nc(-c3ccc(Cl)cc3)cs2)CC1)NCc1ccco1`?
HIV Env fusion: 60*

How did CNC(=S)N/N=C/C1=CCC2CC1C2(C)C (configuration not stated) do in these assays?
F508del corr: -2; FGF22 binding: 0; S100A4 MyoIIA: -8

How did CO[C@H]1CN(C)C(=O)c2ccc(NC(C)=O)cc2OC[C@@H](C)N(C(=O)CN2CCOCC2)C[C@H]1C do in these assays?
F508del corr: -1; E-selectin induc: 0

Results for CCOc1cc(/C=N/NC(=O)c2cccnc2)ccc1OCC(N)=O ?
HIV Env fusion: 2; F508del corr: 1; FGF22 binding: 0; E-selectin induc: -1; S100A4 MyoIIA: 11

How did O=C(NC1CCCCC1)C(c1ccccc1)n1c(=O)c(-c2ccco2)nc2ccccc21 (configuration not stated) do in these assays?
HIV Env fusion: 63*; F508del corr: -5; FGF22 binding: 0; E-selectin induc: 1; S100A4 MyoIIA: -1

What do the screens show for `O=C(C[C@H]1CC[C@@H]2[C@H](COC[C@@H](O)CN2S(=O)(=O)c2ccc(F)cc2)O1)N[C@H]1CCN(Cc2ccccc2)C1`?
F508del corr: 2; FGF22 binding: 0; E-selectin induc: 0; S100A4 MyoIIA: -1

How did COC(=O)[C@H](CCSC)NC(=O)Cn1cc(C)c(=O)[nH]c1=O do in these assays?
HIV Env fusion: 21; F508del corr: 8.7*; FGF22 binding: 0; E-selectin induc: 0; S100A4 MyoIIA: 3

How did Cn1cnc(S(=O)(=O)N[C@@H]2C=C[C@H](CC(=O)Nc3ccccc3)O[C@@H]2CO)c1 do in these assays?
HIV Env fusion: -1[16.7 µM]; F508del corr: 1; FGF22 binding: 1; E-selectin induc: 0; S100A4 MyoIIA: -9

Results for Cc1nc2ccc(C(=O)N3c4ccccc4N=C(c4ccc(C(F)(F)F)cc4)C3C(=O)NC(C)(C)C)cc2[nH]1 (configuration not stated) ?
HIV Env fusion: 89*; F508del corr: 1; FGF22 binding: 0; E-selectin induc: 0; S100A4 MyoIIA: 0

Results for CC(C)C[C@@H]1NC(=O)[C@H](Cc2ccccc2)N(C)C(=O)[C@H](C)NC(=O)c2ccccc2NC(=O)[C@H](Cc2ccc(O)cc2)N(C)C1=O ?
F508del corr: -5; FGF22 binding: 0; S100A4 MyoIIA: -4

How did CCOC(=O)CSc1nc2ccsc2c(=O)n1C1CCN(C(=O)OCC)CC1 do in these assays?
F508del corr: 2; FGF22 binding: 0; S100A4 MyoIIA: 2

Results for COc1ccc(NC(=O)Nc2cccc3c2O[C@H](CN(C)C(=O)NC2CCCCC2)[C@H](C)CN([C@H](C)CO)C3=O)cc1 ?
HIV Env fusion: -5[16.7 µM]; F508del corr: 3; FGF22 binding: -1; E-selectin induc: 32*; S100A4 MyoIIA: 0

What do the screens show for `O=C(NCCN1CCOCC1)/C(=C\c1ccccc1Cl)NC(=O)c1ccccc1`?
HIV Env fusion: -4; F508del corr: 0; FGF22 binding: 0; E-selectin induc: 3; S100A4 MyoIIA: 2

How did Cc1sc2nc(C3CC3)nc(SCC(=O)N3CCCc4ccccc43)c2c1C do in these assays?
HIV Env fusion: 2; F508del corr: -1; FGF22 binding: 0; E-selectin induc: 0; S100A4 MyoIIA: 1

What do the screens show for `C[C@H]1CN([C@@H](C)CO)C(=O)c2cccc(N(C)C)c2O[C@@H]1CN(C)Cc1ccc(C(=O)O)cc1`?
HIV Env fusion: 3[16.7 µM]; F508del corr: -3; FGF22 binding: 0; E-selectin induc: -13; S100A4 MyoIIA: 2

What do the screens show for `C[C@H]1CN([C@@H](C)CO)C(=O)c2cc(C3=CCCC3)cnc2O[C@H]1CN(C)C(=O)c1ccncc1`?
F508del corr: -2; FGF22 binding: 0; E-selectin induc: 0; S100A4 MyoIIA: -15

What do the screens show for `COc1ccc(S(=O)(=O)Nc2ccc3c(c2)CC(=O)N([C@@H](C)CO)C[C@@H](C)[C@H](CN(C)Cc2ccncc2)O3)cc1`?
F508del corr: 1; FGF22 binding: 0; E-selectin induc: -25; S100A4 MyoIIA: -3

What do the screens show for `Cc1ccc(NC(=O)Nc2ccc(F)c(Cl)c2)cc1`?
HIV Env fusion: -4; F508del corr: 2; FGF22 binding: 0; E-selectin induc: 0; S100A4 MyoIIA: -3

How did O=C(c1cc2cc(Br)ccc2s1)N1CCOCC1 do in these assays?
HIV Env fusion: -13; F508del corr: -1; FGF22 binding: 43*; S100A4 MyoIIA: -2
